From article PMC11966289 (ACS Omega, 2025) come the findings set out here.

What all share (assay type): cell-based
The test system of data set [1] is P. falciparum (D6 strain). Description: In vitro antiplasmodial activity. Conditions: Plasmodium falciparum, D6, 72 h, read-out: P. falciparum (D6 strain) IC50.
Data set [2] is described as follows: In vitro cytotoxicity, Neutral Red assay. Conditions: African green monkey, Vero cells.
Data set [3] deals with P. falciparum (W2 strain). Description: In vitro antiplasmodial activity. Conditions: Plasmodium falciparum, W2, 72 h, read-out: P. falciparum (W2 strain) IC50. An outline of the steps:
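Infected erythrocytes (2% hematocrit, 2% parasitemia) in RPMI 1640 with 60 μg/mL amikacin and 10% human serum, exposed to serially diluted test compound under 90% N2/5% CO2/5% O2 at 37 °C for 72 h. Parasite LDH measured with Malstat reagent (30 min, room temperature), then NBT/PES (1 h, dark), stopped with 5% acetic acid, absorbance 650 nm. Triplicates; chloroquine/artemisinin and DMSO controls; IC50 from dose–response.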

As usually defined, the IC50 is the point on the concentration scale where inhibition reaches its midpoint.

Consider `C[C@@H]1CC[C@H]2[C@@H](C)C(=O)O[C@@H]3O[C@@]4(C)CC[C@@H]1[C@]32OO4` [ART, artemisinin, reference compound], for which the IC50 worked out at 19 nM in data set [1] and 28.1 nM in data set [3]. The compound further gave a concentration for half-maximal inhibition (IC50) at 48 h in data set [2] above 4.76 µg/mL.
Consider `Cc1cc(Cl)nc(N2CCN(CCNc3ccnc4cc(Cl)ccc34)CC2)n1` [Compound 5a, 7-Chloro-N-(2-(4-(4-chloro-6-methylpyrimidin-2-yl)piperazin-1-yl)ethyl)quinolin-4-amine], for which the IC50 in data set [1] was found to be 70 nM; in data set [3] it was 210 nM. The compound further registered an IC50 at 48 h in data set [2] above 4.76 µg/mL.
Regarding `Cc1cc(Cl)nc(N2CCN(CCCNc3ccnc4cc(Cl)ccc34)CC2)n1` [Compound 5b, 7-Chloro-N-(3-(4-(4-chloro-6-methylpyrimidin-2-yl)piperazin-1-yl)propyl)quinolin-4-amine], the figures for the 50% inhibitory concentration (IC50) in data set [1] and in data set [3] were 100 nM and 350 nM, respectively. This compound also gave an IC50 at 48 h in data set [2] above 4.76 µg/mL.
For `Clc1ccc2c(NCCCN3CCN(c4nccc(Cl)n4)CC3)ccnc2c1` [Compound 5c, 7-Chloro-N-(3-(4-(4-chloropyrimidin-2-yl)piperazin-1-yl)propyl)quinolin-4-amine], the half-maximal inhibitory concentration (IC50) in data set [1] is 62 nM; in data set [3] it was 230 nM. In data set [2], the half-inhibitory concentration (IC50) at 48 h was above 4.76 µg/mL.
As for `Cc1cc(N2CCN(CCNc3ccnc4cc(Cl)ccc34)CC2)nc(Cl)n1` [Compound 6a, 7-Chloro-N-(2-(4-(2-chloro-6-methylpyrimidin-4-yl)piperazin-1-yl)ethyl)quinolin-4-amine], the results for the half-inhibitory concentration (IC50) in data set [1] and in data set [3] were 79 nM and 500 nM, respectively. In data set [2], this compound returned an IC50 at 48 h above 4.76 µg/mL.
The corresponding values for `Cc1cc(N2CCN(CCCNc3ccnc4cc(Cl)ccc34)CC2)nc(Cl)n1` [Compound 6b, 7-Chloro-N-(3-(4-(2-chloro-6-methylpyrimidin-4-yl)piperazin-1-yl)propyl)quinolin-4-amine] are 66 nM, 200 nM and above 4.76 µg/mL.
The like results for `Clc1ccc2c(NCCCN3CCN(c4ccnc(Cl)n4)CC3)ccnc2c1` [Compound 6c, 7-Chloro-N-(3-(4-(2-chloropyrimidin-4-yl)piperazin-1-yl)propyl)quinolin-4-amine] were, in that order, 73 nM, 420 nM and above 4.76 µg/mL.
With `Cc1cc(N2CCN(CCNc3ccnc4cc(Cl)ccc34)CC2)nc(N2CCCCC2)n1` [Compound 7a, 7-Chloro-N-(2-(4-(6-methyl-2-(piperidin-1-yl)pyrimidin-4-yl)piperazin-1-yl)ethyl) quinolin-4-amine], the IC50 is 32 nM in data set [1] and 40 nM in data set [3]. Also, the half-inhibitory concentration (IC50) at 48 h in data set [2] was above 4.76 µg/mL.
The like results for `Cc1cc(N2CCN(CCNc3ccnc4cc(Cl)ccc34)CC2)nc(N2CCOCC2)n1` [Compound 7b, 7-Chloro-N-(2-(4-(6-methyl-2-morpholinopyrimidin-4-yl)piperazin-1-yl)ethyl) quinolin-4-amine] were, in that order, 95 nM, 49 nM and above 4.76 µg/mL.
`Cc1cc(N2CCN(CCNc3ccnc4cc(Cl)ccc34)CC2)nc(N2CCSCC2)n1` [Compound 7c, 7-Chloro-N-(2-(4-(6-methyl-2-thiomorpholinopyrimidin-4-yl)piperazin-1-yl)ethyl) quinolin-4-amine]: the figures for the half-maximal inhibitory concentration (IC50) in data set [1] and in data set [3] were 38 nM and 64 nM, respectively. In data set [2], this compound had an IC50 at 48 h above 4.76 µg/mL.
`Cc1cc(N2CCN(CCNc3ccnc4cc(Cl)ccc34)CC2)nc(N2CCCC2)n1` [Compound 7d, 7-Chloro-N-(2-(4-(6-methyl-2-(pyrrolidin-1-yl)pyrimidin-4-yl)piperazin-1-yl)ethyl) quinolin-4-amine]: the concentration for half-maximal inhibition (IC50) came out at 13 nM in data set [1] and 20 nM in data set [3]. The same compound registered a half-inhibitory concentration (IC50) at 48 h in data set [2] above 4.76 µg/mL.
`Cc1cc(N2CCN(CCCNc3ccnc4cc(Cl)ccc34)CC2)nc(N2CCCCC2)n1` [Compound 7f, 7-Chloro-N-(3-(4-(6-methyl-2-(piperidin-1-yl)pyrimidin-4-yl)piperazin-1-yl)propyl) quinolin-4-amine]: the 50% inhibitory concentration (IC50) in data set [1] came to 15 nM; in data set [3], 34 nM. The same compound came in with an IC50 at 48 h in data set [2] above 4.76 µg/mL.
On to `Cc1cc(N2CCN(CCCNc3ccnc4cc(Cl)ccc34)CC2)nc(N2CCOCC2)n1` [Compound 7g, 7-Chloro-N-(3-(4-(6-methyl-2-morpholinopyrimidin-4-yl)piperazin-1-yl)propyl) quinolin-4-amine], for which the results for the half-inhibitory concentration (IC50) in data set [1] and in data set [3] were 15 nM and 43 nM, respectively. The half-maximal inhibitory concentration (IC50) at 48 h in data set [2] was above 4.76 µg/mL.
For `Cc1cc(N2CCN(CCCNc3ccnc4cc(Cl)ccc34)CC2)nc(N2CCSCC2)n1` [Compound 7h, 7-Chloro-N-(3-(4-(6-methyl-2-thiomorpholinopyrimidin-4-yl)piperazin-1-yl)propyl) quinolin-4-amine], the half-inhibitory concentration (IC50) is 18 nM in data set [1] and 50 nM in data set [3]. The same compound returned a concentration for half-maximal inhibition (IC50) at 48 h in data set [2] above 4.76 µg/mL.
The like results for `CCN1CCN(c2nc(C)cc(N3CCN(CCCNc4ccnc5cc(Cl)ccc45)CC3)n2)CC1` [Compound 7j, 7-Chloro-N-(3-(4-(2-(4-ethylpiperazin-1-yl)-6-methylpyrimidin-4-yl)piperazin-1-yl)propyl)quinolin-4-amine] were, in that order, 19 nM, 20 nM and above 4.76 µg/mL.
The like results for `Cc1cc(N2CCN(CCCNc3ccnc4cc(Cl)ccc34)CC2)nc(N2CCN(C)CC2)n1` [Compound 7k, 7-Chloro-N-(3-(4-(6-methyl-2-(4-methylpiperazin-1-yl)pyrimidin-4-yl)piperazin-1-yl)propyl)quinolin-4-amine] were, in that order, 19 nM, 22 nM and above 4.76 µg/mL.
The corresponding values for `Clc1ccc2c(NCCCN3CCN(c4ccnc(N5CCCCC5)n4)CC3)ccnc2c1` [Compound 7l, 7-Chloro-N-(3-(4-(2-(piperidin-1-yl)pyrimidin-4-yl)piperazin-1-yl)propyl)quinolin-4-amine] are 14 nM, 31 nM and above 4.76 µg/mL.
In the case of `Clc1ccc2c(NCCCN3CCN(c4ccnc(N5CCOCC5)n4)CC3)ccnc2c1` [Compound 7m, 7-Chloro-N-(3-(4-(2-morpholinopyrimidin-4-yl)piperazin-1-yl)propyl)quinolin-4-amine], the IC50 in data set [1] came to 20 nM; in data set [3], 34 nM. In data set [2], the IC50 at 48 h is above 4.76 µg/mL.
`Clc1ccc2c(NCCCN3CCN(c4ccnc(N5CCSCC5)n4)CC3)ccnc2c1` [Compound 7n, 7-Chloro-N-(3-(4-(2-thiomorpholinopyrimidin-4-yl)piperazin-1-yl)propyl)quinolin-4-amine]: the half-inhibitory concentration (IC50) in data set [1] was 4080 nM; in data set [3] it was above 9830 nM. In addition, the IC50 at 48 h in data set [2] is above 4.76 µg/mL.
In the case of `CCN1CCN(c2nccc(N3CCN(CCCNc4ccnc5cc(Cl)ccc45)CC3)n2)CC1` [Compound 7p, 7-Chloro-N-(3-(4-(2-(4-ethylpiperazin-1-yl)pyrimidin-4-yl)piperazin-1-yl)propyl) quinolin-4-amine], the concentration for half-maximal inhibition (IC50) was 13 nM in data set [1] and 20 nM in data set [3]. Also, in data set [2], the IC50 at 48 h was above 4.76 µg/mL.
As to `COc1cccc2c1C(=O)c1c(O)c3c(c(O)c1C2=O)C[C@@](O)(C(=O)CO)C[C@@H]3O[C@H]1C[C@H](N)[C@H](O)[C@H](C)O1` [doxorubicin, reference compound], the IC50 at 48 h in data set [2] was found to be 8600 ± 400 nM.
